Assay results as given in ChEMBL document CHEMBL1142915, “Synthesis, structure, and estrogenic activity of 4-amino-3-(2-methylbenzyl)coumarins on human breast carcinoma cells” (Bioorg Med Chem, 2007).
Calls of active or inactive are those of the source. The calls are words filed in the database; no cut-off is given here. Residues, ends and D or L forms follow the SMILES beside them. *: point of attachment. Cbz = O=C(OCc1ccccc1)*

Columns and labels:
MCF7 [1] = test: Down regulation of estrogen receptor expression in MCF7 cells at 1 nM after 24 hrs; format: functional, cell-based; conditions: Homo sapiens
In short: (§1)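 MCF-7 cells were kept at least 2 days in phenol red-free DMEM with 10% charcoal-stripped FBS, seeded on glass coverslips at 10^4 cells/cm2, and treated 2 days later for 24 h. After fixation they were immunostained for ERα with HC-20 rabbit antiserum (1:40, 60 min, Triton-permeabilized) and Texas Red amplification. Median nuclear gray level was measured over about 80–120 nuclei per culture and expressed relative to untreated control. Statistics: Kruskal–Wallis with Dunn's test.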

MDA-MB-231 = test: Effect on proliferation of estrogen receptor deficient MDA-MB-231 cells at 1 uM after 3 days; format: functional, cell-based; conditions: Homo sapiens
In short: (§2)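 Cells were held at least 2 days in phenol red-free DMEM with 10% charcoal-stripped FBS at 37 °C and 5% CO2, then plated at 10^4 cells/cm2. On day 1 the medium was replaced with medium containing compound at 10^-6 M. On day 4 cells were trypsinized and counted electronically. Values are % of untreated control, mean of four determinations ±SD, by ANOVA with Dunnett's test.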

MCF7 [2] = test: Increase in proliferation of estrogen receptor expressing MCF7 cells at 1 uM after 3 days; format: functional, cell-based; conditions: Homo sapiens; in short: as §2
MCF7 [3] = test: Down regulation of estrogen receptor expression in MCF7 cells at 1 uM after 24 hrs; format: functional, cell-based; conditions: Homo sapiens; in short: as §1
Estrogen receptor = molecular target: T1, Estrogen receptor (Homo sapiens, UniProt P03372); test: Activity at ER assessed as enhancement of estrogen response element-driven gene transactivation in MVLN cells after 24 hrs by luciferase reporter gene assay relative to control
T1 sequence (P03372 whole entry): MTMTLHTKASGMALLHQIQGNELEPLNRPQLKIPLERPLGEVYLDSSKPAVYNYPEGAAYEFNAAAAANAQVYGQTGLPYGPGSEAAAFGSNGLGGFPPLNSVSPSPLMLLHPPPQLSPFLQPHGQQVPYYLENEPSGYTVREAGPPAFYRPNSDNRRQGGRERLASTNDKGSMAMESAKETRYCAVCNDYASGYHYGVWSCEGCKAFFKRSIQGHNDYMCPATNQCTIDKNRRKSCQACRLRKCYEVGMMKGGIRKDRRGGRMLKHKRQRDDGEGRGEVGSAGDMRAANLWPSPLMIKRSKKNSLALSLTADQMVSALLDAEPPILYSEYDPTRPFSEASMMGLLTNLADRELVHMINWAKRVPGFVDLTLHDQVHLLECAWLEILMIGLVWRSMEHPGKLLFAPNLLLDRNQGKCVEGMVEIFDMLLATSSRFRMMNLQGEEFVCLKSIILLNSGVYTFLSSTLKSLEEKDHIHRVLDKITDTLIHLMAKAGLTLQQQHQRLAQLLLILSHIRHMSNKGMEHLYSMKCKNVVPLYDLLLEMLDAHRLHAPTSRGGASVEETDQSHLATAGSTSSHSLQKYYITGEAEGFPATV

[4] = molecular target: T2, Estrogen receptor (Homo sapiens) (UniProt P03372); test: Displacement of [3H]17beta-estradiol from estrogen receptor relative to estradiol
T2 sequence (whole entry): T1 sequence (P03372 whole entry)
In short: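 Purified recombinant human ERα, diluted in 1 mg/mL BSA, adsorbed onto hydroxyapatite, washed, then incubated overnight at 0–4 °C with 1 nM [3H]E2 plus increasing amounts of cold E2 or test compound. HAP-bound radioactivity was extracted with ethanol and counted by liquid scintillation. RBA = […] × 100.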

MCF7 [5] = test: Inhibition of increase in proliferation of estrogen receptor expressing MCF7 cells at 10 uM after 3 days; format: functional, cell-based; conditions: Homo sapiens
MCF7 [6] = test: Abrogation of estrogen receptor down regulation in MCF7 cells at 10 uM after 7 hrs; conditions: Homo sapiens

Structure (SMILES): C[C@]12CC[C@@H]3c4ccc(O)cc4CC[C@H]3[C@@H]1CC[C@@H]2O
- Activity (MCF7 [1]): Active

Structure (SMILES): CCCCCNc1c(Cc2ccccc2C)c(=O)oc2cc(OC)ccc12
- Activity (MDA-MB-231): inactive

Structure (SMILES): Cc1ccccc1Cc1c(NC2CCCCC2)c2ccccc2oc1=O
- Activity (MCF7 [2]): Active
- Activity (MDA-MB-231): inactive
- Activity (MCF7 [3]): Active

Structure (SMILES): CCCCCCCCCCCCNc1c(Cc2ccccc2C)c(=O)oc2ccccc12
- Activity (MDA-MB-231): inactive
- EC50 (Estrogen receptor): 100 nM

Structure (SMILES): Cc1ccccc1Cc1c(NC2CCCC2)c2ccccc2oc1=O
- Activity (MCF7 [2]): Active
- Activity (MDA-MB-231): inactive
- Activity (MCF7 [3]): Active
- RBA [4]: < 0.1%

Structure (SMILES): C[C@]12CC[C@@H]3c4ccc(O)cc4C[C@@H](CCCCCCCCC[S+]([O-])CCCC(F)(F)C(F)(F)F)[C@H]3[C@@H]1CC[C@@H]2O (some centres undefined)
- Activity (MCF7 [5]): Active

Structure (SMILES): CC(C)C[C@@H](C=O)NC(=O)[C@H](CC(C)C)NC(=O)[C@H](CC(C)C)NC(=O)OCc1ccccc1 (Cbz-Leu-Leu-Leu-aldehyde)
- Activity (MCF7 [6]): Active

Structure (SMILES): Cc1ccccc1Cc1c(NCCc2ccccc2)c2ccccc2oc1=O
- Activity (MDA-MB-231): inactive
